Measurements reported in ChEMBL document CHEMBL1165973, “Design, synthesis and antibacterial activity of novel andrographolide derivatives” (Bioorg Med Chem, 2010).
Calls of active or inactive are those of the source. The calls are words filed in the database; no cut-off is given here.

Columns and labels:
[1] = tested on: Pseudomonas aeruginosa PAO1; assay: Inhibition of Pseudomonas aeruginosa PAO1 quorum sensing assessed as inhibition of protease production at 0.5 mM after 10 hrs by colorimetric method
How it was run: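 PAO1 grown overnight at 37 °C in PB medium ([…]), washed, diluted to OD600 0.05 and grown to midlog. Cells were washed again, reset to OD600 0.05 and cultured 10 h with compound at 0.5 mM. Filtered supernatant was incubated with azocasein in 10 mM Tris pH 7.2 and 1 mM CaCl₂ for 4 h at 37 °C with agitation, then quenched with NaOH and centrifuged.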

[2] = tested on: Pseudomonas aeruginosa PAO1; assay: Inhibition of Pseudomonas aeruginosa PAO1 quorum sensing assessed as inhibition of pycocyanin production at 0.5 mM after 24 hrs by spectrometry
How it was run: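 PAO1 grown overnight in LB, washed in fresh medium and diluted to OD600 0.05. Aliquots were grown 24 h in tubes with compound at 0.5 mM. Pyocyanin was extracted from filtered culture supernatant and quantified by a published method. Significance versus untreated control was set at P < 0.05.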

[3] = tested on: Pseudomonas aeruginosa; assay: Antibacterial activity at Pseudomonas aeruginosa PAO1 at 2 mM; format: functional, organism-based

inhibition [1] | inhibition [2] | Compound | Activity [3]
Active | Active | C=C1CC[C@@H]2[C@](C)(CO)[C@H](O)CC[C@@]2(C)[C@@H]1C/C=C1/C(=O)OC[C@H]1OC(=O)CCCC[C@H]1CCSS1 | 
 |  | C=C1CC[C@@H]2[C@]3(C)COC(C)(C)O[C@@H]3CC[C@@]2(C)[C@@H]1C/C=C1/C(=O)OC[C@H]1OC(=O)/C=C/C | inactive
Active | Active | C=C1CC[C@@H]2[C@](C)(CO)[C@H](O)CC[C@@]2(C)[C@@H]1C/C=C1/C(=O)OC[C@H]1OC(=O)CCCCC1CCCC1 | inactive
Active | Active | C=C1CC[C@@H]2[C@](C)(CO)[C@H](O)CC[C@@]2(C)[C@@H]1C/C=C1/C(=O)OC[C@H]1OC(=O)CC12CC3CC(CC(C3)C1)C2 | inactive
 | Active | C=C1CC[C@@H]2[C@](C)(CO)[C@H](O)CC[C@@]2(C)[C@@H]1C/C=C1/C(=O)OC[C@H]1OC(=O)CCCC | inactive
Active | Active | C=C1CC[C@@H]2[C@](C)(CO)[C@H](O)CC[C@@]2(C)[C@@H]1C/C=C1/C(=O)OC[C@H]1OC(=O)/C=C/C | inactive
 |  | C=C1CC[C@@H]2[C@]3(C)COC(C)(C)O[C@@H]3CC[C@@]2(C)[C@@H]1C/C=C1/C(=O)OC[C@H]1OC(=O)CCCC | inactive
 |  | C=C1CC[C@@H]2[C@]3(C)COC(C)(C)O[C@@H]3CC[C@@]2(C)[C@@H]1C/C=C1/C(=O)OC[C@H]1OC(=O)/C=C/c1ccco1 | inactive
 |  | C=C1CC[C@@H]2[C@]3(C)COC(C)(C)O[C@@H]3CC[C@@]2(C)[C@@H]1C/C=C1/C(=O)OC[C@H]1OC(=O)CCCCCCCCCCC | inactive
 |  | C=C1CC[C@@H]2[C@]3(C)COC(C)(C)O[C@@H]3CC[C@@]2(C)[C@@H]1C/C=C1/C(=O)OC[C@H]1OC(=O)C12CC3CC(CC(C3)C1)C2 | inactive
Active | Active | C=C1CC[C@@H]2[C@](C)(CO)[C@H](O)CC[C@@]2(C)[C@@H]1C/C=C1/C(=O)OC[C@H]1OC(=O)/C=C/C1CCCCC1 | inactive
 | Active | C=C1CC[C@@H]2[C@](C)(CO)[C@H](O)CC[C@@]2(C)[C@@H]1C/C=C1/C(=O)OC[C@H]1OC(=O)CCCCCCC | inactive
 |  | C=C1CC[C@@H]2[C@]3(C)COC(C)(C)O[C@@H]3CC[C@@]2(C)[C@@H]1C/C=C1/C(=O)OC[C@H]1OC(=O)/C=C/C1CCCCC1 | inactive
Active | Active | C=C1CC[C@@H]2[C@](C)(CO)[C@H](O)CC[C@@]2(C)[C@@H]1C/C=C1/C(=O)OC[C@H]1OC(=O)CCCCCCCCCCC | inactive
 | Active | C=C1CC[C@@H]2[C@](C)(CO)[C@H](O)CC[C@@]2(C)[C@@H]1C/C=C1/C(=O)OC[C@H]1O | 
 |  | C=C1CC[C@@H]2[C@]3(C)COC(C)(C)O[C@@H]3CC[C@@]2(C)[C@@H]1C/C=C1/C(=O)OC[C@H]1OC(=O)CCCCCCC | inactive
 |  | C=C1CC[C@@H]2[C@]3(C)COC(C)(C)O[C@@H]3CC[C@@]2(C)[C@@H]1C/C=C1/C(=O)OC[C@H]1OC(=O)CCCCC | inactive
Active | Active | C=C1CC[C@@H]2[C@](C)(CO)[C@H](O)CC[C@@]2(C)[C@@H]1C/C=C1/C(=O)OC[C@H]1OC(=O)/C=C/c1ccco1 | inactive
Active | Active | C=C1CC[C@@H]2[C@](C)(CO)[C@H](O)CC[C@@]2(C)[C@@H]1C/C=C1/C(=O)OC[C@H]1OC(=O)CCCCC | inactive
 |  | C=C1CC[C@@H]2[C@]3(C)COC(C)(C)O[C@@H]3CC[C@@]2(C)[C@@H]1C/C=C1/C(=O)OC[C@H]1OC(=O)CCCC1CCCC1 | inactive
